From ChEMBL document CHEMBL3621153, “Structure-Based Design of GNE-495, a Potent and Selective MAP4K4 Inhibitor with Efficacy in Retinal Angiogenesis” (ACS Med Chem Lett, 2015)
pIC50: −log10 of the molar value. Blank lines part the entries; values can stand above or below the molecule they belong to. Active and inactive are the calls of the source. The calls are words filed in the database; no cut-off is given here.

Experiments:
[1] = target: T1, Mitogen-activated protein kinase kinase kinase kinase 4 (Homo sapiens, UniProt O95819); assay: Inhibition of MAP4K4 (unknown origin) by Z'LYTE assay
T1 sequence (O95819 whole entry): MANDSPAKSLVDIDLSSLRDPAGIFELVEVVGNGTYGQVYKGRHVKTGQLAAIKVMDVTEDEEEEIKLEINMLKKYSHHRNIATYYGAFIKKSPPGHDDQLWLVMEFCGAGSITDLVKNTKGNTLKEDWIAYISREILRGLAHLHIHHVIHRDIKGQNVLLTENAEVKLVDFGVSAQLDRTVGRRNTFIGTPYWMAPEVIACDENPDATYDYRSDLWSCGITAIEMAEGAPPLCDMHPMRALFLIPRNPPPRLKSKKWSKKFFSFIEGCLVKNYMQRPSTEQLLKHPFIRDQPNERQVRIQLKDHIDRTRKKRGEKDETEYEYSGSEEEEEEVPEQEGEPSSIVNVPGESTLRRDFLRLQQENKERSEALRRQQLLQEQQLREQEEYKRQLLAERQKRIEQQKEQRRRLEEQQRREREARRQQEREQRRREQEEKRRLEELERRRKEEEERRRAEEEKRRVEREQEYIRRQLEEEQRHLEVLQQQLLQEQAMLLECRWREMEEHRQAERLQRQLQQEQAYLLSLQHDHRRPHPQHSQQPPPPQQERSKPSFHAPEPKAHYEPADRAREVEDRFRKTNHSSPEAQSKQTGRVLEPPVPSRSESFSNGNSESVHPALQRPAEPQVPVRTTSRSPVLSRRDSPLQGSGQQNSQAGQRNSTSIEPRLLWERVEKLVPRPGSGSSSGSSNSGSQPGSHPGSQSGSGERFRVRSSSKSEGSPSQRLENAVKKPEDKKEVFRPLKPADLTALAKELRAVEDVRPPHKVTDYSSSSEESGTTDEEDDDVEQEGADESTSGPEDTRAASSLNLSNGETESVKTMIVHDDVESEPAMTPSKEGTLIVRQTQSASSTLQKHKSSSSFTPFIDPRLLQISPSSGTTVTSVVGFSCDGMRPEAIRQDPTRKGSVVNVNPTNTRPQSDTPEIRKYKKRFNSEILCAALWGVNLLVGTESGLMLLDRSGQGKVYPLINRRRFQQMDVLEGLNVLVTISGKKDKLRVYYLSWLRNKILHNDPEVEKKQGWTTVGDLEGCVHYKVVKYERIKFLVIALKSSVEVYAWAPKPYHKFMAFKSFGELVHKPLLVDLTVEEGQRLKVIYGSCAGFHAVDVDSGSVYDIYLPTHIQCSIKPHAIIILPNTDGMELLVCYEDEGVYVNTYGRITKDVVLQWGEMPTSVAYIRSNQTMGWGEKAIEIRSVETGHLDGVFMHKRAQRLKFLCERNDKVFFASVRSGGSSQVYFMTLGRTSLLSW

[2] = tested on: HUVEC; assay: Anti-angiogenesis activity in HUVEC assessed as inhibition of cell migration; format: functional, cell-based; details: Homo sapiens
[3] = Apparent permeability in MDCK cells at 10 uM incubated over 60 mins; format: ADME, cell-based, Canis lupus familiaris; details: dog
Procedure, shortened: (§1)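 MDCK cells exposed to test compound at 10 μM over 60 min. Apparent permeability (Papp) measured. Efflux ratio derived from apical–basolateral versus basolateral–apical flux rates.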

[4] = Efflux ratio in MDCK cells at 10 uM incubated over 60 mins; format: ADME, cell-based, Canis lupus familiaris; details: dog; procedure, shortened: as §1
[5] = Clearance in human liver microsomes assessed as compound remaining incubated for 1 hr by LC-MS/MS method; format: ADME
[6] = Clearance in mouse liver microsomes assessed as compound remaining incubated for 1 hr by LC-MS/MS method; format: ADME
[7] = Clearance in rat liver microsomes assessed as compound remaining incubated for 1 hr by LC-MS/MS method; format: ADME
Procedure, shortened: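 Compounds incubated with rat liver microsomes for 1 h; percent parent remaining quantified by LC–MS/MS.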

[8] = Ratio of drug level in brain to plasma in rat administered as cassette dosing; format: ADME, organism-based; details: read-out: BPR
Procedure, shortened: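 Brain-to-plasma ratio determined in rats after IV cassette dosing.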

[9] = tested on: Mus musculus; assay: Drug level in neonatal mouse pups assessed as time duration for sustained drug exposure at 25 and 50 mg/kg, ip; format: ADME, organism-based; details: in vivo
Procedure, shortened: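 Neonatal mouse pups given 25 or 50 mg/kg intraperitoneally. Plasma exposure followed over 24 h post-dose.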

[10] = tested on: Mus musculus; assay: Anti-angiogenesis activity in neonatal mouse pups assessed as delay in retinal vascular outgrowth dosed intraperitoneally daily form P1 to P5 days by isolectin -B4 staining; format: functional, organism-based
Procedure, shortened: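 Newborn mice dosed IP daily with vehicle or 100 mg/kg from P1 to P5. Retinas flat-mounted at P6 and stained with isolectin-B4. Avascular area normalized to total retina, one value per retina. Mann–Whitney unpaired test.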

[11] = Protein binding in mouse plasma; format: ADME, cell-free; details: read-out: PPB (converted)
[12] = Protein binding in rat plasma; format: ADME, cell-free; details: read-out: PPB (converted)
[13] = Clearance in mouse at 1 mg/kg, iv; format: ADME, organism-based; details: in vivo
Procedure, shortened: (§2)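 Single IV bolus of 1 mg/kg given as a solution in 10% EtOH, 30% PEG400, 60% 50 mM citrate, pH 3.0, in mouse, rat or dog. Three animals per group; mean values reported.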

[14] = Half life in mouse at 1 mg/kg, iv; format: ADME, organism-based; details: in vivo; procedure, shortened: as §2
[15] = Cmax in mouse at 1 mg/kg, iv; format: ADME, organism-based; set-up: dose 1 mg/kg, route intravenous; details: in vivo; procedure, shortened: as §2
[16] = tested on: Mus musculus; assay: Volume of distribution in mouse at 5 mg/kg, po; format: ADME, organism-based; details: in vivo
[17] = AUC (infinity) in mouse at 5 mg/kg, po; format: ADME, organism-based; set-up: dose 5 mg/kg, time infinity, route oral; details: in vivo
[18] = Cmax in mouse at 5 mg/kg, po; format: ADME, organism-based; set-up: dose 5 mg/kg, route oral; details: in vivo
Procedure, shortened: (§3)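 Oral dose of 5 mg/kg given as a suspension in 0.5% (w/v) methylcellulose/0.2% (w/v) Tween 80 in sterile water, in mouse, rat or dog. Three animals per group; means reported. Bioavailability derived against a 1 mg/kg IV bolus.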

[19] = Tmax in mouse at 5 mg/kg, po; format: ADME, organism-based; details: in vivo; procedure, shortened: as §3
[20] = Oral bioavailability in mouse at 5 mg/kg; format: ADME, organism-based; details: in vivo; procedure, shortened: as §3
[21] = tested on: Brain; assay: Free drug concentration in mouse brain; format: ADME, tissue-based; details: in vivo
Procedure, shortened: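 Unbound drug concentration in brain measured in mice at the 1 h time point of the cross-species PK study.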

[22] = Clearance in rat at 1 mg/kg, iv; format: ADME, organism-based; details: in vivo; procedure, shortened: as §2
[23] = Half life in rat at 1 mg/kg, iv; format: ADME, organism-based; details: in vivo; procedure, shortened: as §2
[24] = Cmax in rat at 1 mg/kg, iv; format: ADME, organism-based; set-up: dose 1 mg/kg, route intravenous; details: in vivo; procedure, shortened: as §2
[25] = tested on: Rattus norvegicus; assay: Volume of distribution in rat at 5 mg/kg, po; format: ADME, organism-based; details: in vivo
[26] = AUC (infinity) in rat at 5 mg/kg, po; format: ADME, organism-based; set-up: dose 5 mg/kg, time infinity, route oral; details: in vivo
[27] = Cmax in rat at 5 mg/kg, po; format: ADME, organism-based; set-up: dose 5 mg/kg, route oral; details: in vivo; procedure, shortened: as §3
[28] = Tmax in rat at 5 mg/kg, po; format: ADME, organism-based; details: in vivo; procedure, shortened: as §3
[29] = Oral bioavailability in rat at 5 mg/kg; format: ADME, organism-based; details: in vivo; procedure, shortened: as §3
[30] = Half life in dog at 1 mg/kg, iv; format: ADME, organism-based, Canis lupus familiaris; details: in vivo; procedure, shortened: as §2
[31] = Cmax in dog at 1 mg/kg, iv; format: ADME, organism-based, Canis lupus familiaris; set-up: dose 1 mg/kg, route intravenous; details: in vivo; procedure, shortened: as §2
[32] = tested on: Canis familiaris; assay: Volume of distribution in dog at 5 mg/kg, po; format: ADME, organism-based, Canis lupus familiaris; details: in vivo
[33] = tested on: Canis familiaris; assay: AUC (infinity) in dog at 5 mg/kg, po; format: ADME, organism-based, Canis lupus familiaris; set-up: dose 5 mg/kg, time infinity, route oral; details: in vivo
[34] = Cmax in dog at 5 mg/kg, po; format: ADME, organism-based, Canis lupus familiaris; set-up: dose 5 mg/kg, route oral; details: in vivo; procedure, shortened: as §3
[35] = Tmax in dog at 5 mg/kg, po; format: ADME, organism-based, Canis lupus familiaris; details: in vivo; procedure, shortened: as §3
[36] = tested on: Canis familiaris; assay: Oral bioavailability in dog at 5 mg/kg; format: ADME, organism-based, Canis lupus familiaris; details: in vivo; procedure, shortened: as §3
[37] = tested on: Mus musculus; assay: Anti-angiogenesis activity in neonatal mouse pups assessed as induction of abnormal retinal vascular morphology at 100 mg/kg, ip dosed daily form P1 to P6 days by isolectin -B4 staining
[38] = target: T1, Mitogen-activated protein kinase kinase kinase kinase 4; assay: Inhibition of MAP4K4 (unknown origin) by LC3K method
Procedure, shortened: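 Kinase activity read on a Caliper LabChip 3000 platform, with IC50 values derived from that read-out.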

pIC50 [1]: 8.43
Papp at 1 h, 10 µM [3]: 10.1 ×10⁻⁶ cm/s
efflux ratio at 1 h, 10 µM [4]: 0.83
CLhep predicted [5]: 6 mL/min/kg
CLhep predicted [6]: 61 mL/min/kg
Compound: Nc1ncc(C(=O)N[C@H]2C[C@@H](O)C2)c2ccc(-c3cccc(F)c3)nc12
pIC50 [2]: 6.67

pIC50 [1]: 8.46
CLhep predicted [5]: 5 mL/min/kg
CLhep predicted [6]: 28 mL/min/kg
Compound: CCC(=O)N1CC(NC(=O)c2cnc(N)c3nc(-c4cccc(F)c4)ccc23)C1
pIC50 [2]: 7.10

Papp at 1 h, 10 µM [3]: 2.4 ×10⁻⁶ cm/s
efflux ratio at 1 h, 10 µM [4]: 1.1
CLhep predicted [5]: 9 mL/min/kg
CLhep predicted [6]: 32 mL/min/kg
Compound: CNC(=O)N1CC(NC(=O)c2cnc(N)c3nc(-c4cccc(F)c4)ccc23)C1
pIC50 [2]: 6.71

pIC50 [1]: 8.43
Papp at 1 h, 10 µM [3]: 7.3 ×10⁻⁶ cm/s
efflux ratio at 1 h, 10 µM [4]: 2.3
CLhep predicted [5]: 7 mL/min/kg
CLhep predicted [6]: 13 mL/min/kg
Time [9]: > 24 h
fraction unbound [11]: 0.056
fraction unbound [12]: 0.022
clearance [13]: 19 mL/min/kg
half-life [14]: 1.5 h
Cmax [15]: 2700 nM
Vd [16]: 1.6 L/kg
AUC(0-inf) [17]: 5.3 µM·h
Cmax [18]: 1400 nM
Tmax [19]: 1 h
bioavailability [20]: 47%
Drug uptake(free) [21]: 0.008 µM
clearance [22]: 7.5 mL/min/kg
half-life [23]: 3.4 h
Cmax [24]: 4000 nM
Vd [25]: 1.2 L/kg
AUC(0-inf) [26]: 12 µM·h
Cmax [27]: 1500 nM
Tmax [28]: 4 h
bioavailability [29]: 40%
half-life [30]: 1.8 h
Cmax [31]: 3900 nM
Vd [32]: 1.1 L/kg
AUC [33]: 21 µM·h
Cmax [34]: 1200 nM
Tmax [35]: 1.7 h
F [36]: 37%
Compound: Nc1ncc(C(=O)NC2CN(C(=O)C3CC3)C2)c2ccc(-c3cccc(F)c3)nc12
pIC50 [2]: 7.24
Activity [10]: Active
Activity [37]: Active

pIC50 [1]: 8.85
Papp at 1 h, 10 µM [3]: 3.4 ×10⁻⁶ cm/s
efflux ratio at 1 h, 10 µM [4]: 0.74
CLhep predicted [5]: 16 mL/min/kg
CLhep predicted [6]: 78 mL/min/kg
Compound: Nc1ncc(C(=O)NC2CC2)c2ccc(-c3cccc(F)c3)nc12
pIC50 [2]: 7.00

The next lines start with the molecule.

Compound: N#CCNC(=O)c1cnc(N)c2cc(-c3cccc(F)c3)ccc12
pIC50 [1]: 7.34
CLhep predicted [7]: 23 mL/min/kg
Kp [8]: 0.12

Compound: CC(=O)N1CC(NC(=O)c2cnc(N)c3cc(-c4cccc(F)c4)ccc23)C1
pIC50 [1]: 7.49
CLhep predicted [7]: 9 mL/min/kg

Compound: NC(=O)c1cnc(N)c2cc(-c3cccc(F)c3)ccc12
pIC50 [1]: 7.74
CLhep predicted [7]: 40 mL/min/kg

Compound: Nc1ncc(C(=O)NC2CNC2)c2ccc(-c3cccc(F)c3)cc12
CLhep predicted [7]: 10.7 mL/min/kg

Compound: Nc1ncc(C(=O)NC2CC(O)C2)c2ccc(-c3cccc(F)c3)cc12 (mixture of isomers)
pIC50 [1]: 7.39
CLhep predicted [7]: 14.9 mL/min/kg
Kp [8]: 0.02

Compound: CNC(=O)N1CC(NC(=O)c2cnc(N)c3cc(-c4cccc(F)c4)ccc23)C1
CLhep predicted [7]: 12.7 mL/min/kg

Compound: Nc1ncnc2ccc(-c3cccc(F)c3)cc12
CLhep predicted [7]: 47.5 mL/min/kg

Compound: Nc1ncc(C(=O)NC2CC2)c2ccc(-c3cccc(F)c3)cc12
pIC50 [38]: 7.80
CLhep predicted [7]: 28 mL/min/kg
